Experimental data: PMC3774303 (Journal of medicinal chemistry, 2013)
Entries after “also recorded” stand apart in the source; their conditions may differ. Values belong to the molecule of their own block, whether it stands above or below them.

What was measured:
[1] = tested on: CT-L activity of rabbit 20S proteasome; assay: Dialysis using purified rabbit 20S proteasome; assay type: biochemical
Method in brief: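 Dialysed (3500 MWCO) against assay buffer at 4 °C; sampled at 0, 0.25, 1, 2, 4 and 18 h. CT-L activity read with 20 μM Suc-LLVY-AMC, 1 h at 37 °C, AMC ex 355/em 460 nm. Normalised to DMSO control.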

[2] = target: T1, T-L activity of purified 20S rabbit proteasome (Oryctolagus cuniculus, UniProt G1SWK8); assay: T-L proteolytic activity assay, fluorogenic peptide Bz-Val-Gly-Arg-AMC; assay type: biochemical
T1 sequence (G1SWK8 44-271): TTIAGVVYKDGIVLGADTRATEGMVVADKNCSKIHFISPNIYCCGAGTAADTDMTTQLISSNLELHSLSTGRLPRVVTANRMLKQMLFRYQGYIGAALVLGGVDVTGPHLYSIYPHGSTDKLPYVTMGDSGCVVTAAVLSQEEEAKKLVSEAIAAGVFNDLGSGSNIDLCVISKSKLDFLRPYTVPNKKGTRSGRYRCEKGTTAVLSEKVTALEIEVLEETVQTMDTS

[3] = target: PGPH-L activity of purified 20S rabbit proteasome (Oryctolagus cuniculus, UniProt G1T235); assay: PGPH-L proteolytic activity assay, fluorogenic peptide Z-Leu-Leu-Glu-AMC; assay type: biochemical
MDA-MB-468 cells = assay: MTT proliferation/survival assay; assay type: cell-based, human; settings: 120 h incubation
Method in brief: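 MDA-MB-468 cells were grown in DMEM with 10% FBS and penicillin/streptomycin at 37 °C in 5% CO2, then attached overnight. They were exposed to varying inhibitor concentrations for 120 h. MTT (1 mg/ml in fresh medium) was added for 3 h, formazan dissolved in DMSO, and absorbance read at 540 nm. IC50 came from the fit Y = M + (L–M)/(1+10^(X–logIC50)).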

[4] = target: proteasomal CT-L activity in intact human MDA-MB-468 cancer cells (Homo sapiens, UniProt P28074); assay: CT-L activity in intact MDA-MB-468 cells; assay type: cell-based
[5] = target: T2, CT-L proteolytic activity of the purified rabbit 20S proteasome (Oryctolagus cuniculus, UniProt G1T4Q9); assay: CT-L proteolytic activity assay, fluorogenic peptide Suc-Leu-Leu-Val-Tyr-AMC; assay type: biochemical; settings: for fold loss of CT-L activity compared to 11ad: relative to 11ad; for IC50: IC50 (μM) CT-L, 1 nM purified 20S rabbit proteasome, 20 μM Suc-Leu-Leu-Val-Tyr-AMC, 1 h at 37 °C, average of 2 or more determinations
T2 sequence (G1T4Q9 60-263): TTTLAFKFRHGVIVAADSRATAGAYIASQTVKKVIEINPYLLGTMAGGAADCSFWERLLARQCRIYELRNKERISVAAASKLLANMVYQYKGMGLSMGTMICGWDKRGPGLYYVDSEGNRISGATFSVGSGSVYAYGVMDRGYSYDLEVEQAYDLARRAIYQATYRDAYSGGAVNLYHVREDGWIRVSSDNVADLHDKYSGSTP

SMILES: Cc1ccc(OCC(=O)N(Cc2nc(-c3ccc(C)cc3)no2)C(C)C)cc1 [Compound 1, N-Isopropyl-N-((3-p-tolyl-1,2,4-oxadiazol-5-yl)methyl)-2-(p-tolyloxy)acetamide]
- time to full recovery of CT-L activity upon dialysis ([1]; pre-incubation with 10 μM compound for 30 min, dialysis at 4 °C): ≤ 2 h
- IC50 [2]: > 100 µM
- IC50 [3]: > 100 µM
- inhibition of tumor cell survival/proliferation (MTT) (MDA-MB-468 cells): inhibited survival/proliferation

SMILES: CCCc1ccc(OCC(=O)N(Cc2nc(-c3cccnc3)no2)C(C)C)cc1 [Compound 11ad]
- IC50 [4]: 0.37 µM
- IC50 [2]: > 100 µM
- IC50 [3]: > 100 µM
- inhibition of tumor cell survival/proliferation (MTT) (MDA-MB-468 cells): inhibited survival/proliferation; also recorded: anti-proliferative activity at low micromolar concentrations
- fold more potent than 1 (CT-L IC50) ([5]; relative to compound 1): 22 fold

SMILES: CCCc1ccc(OCC(=O)N(Cc2nc(-c3cnccn3)no2)C(C)C)cc1 [Compound 11am, N-Isopropyl-2-(4-propylphenoxy)-N-((3-(pyrazin-2-yl)-1,2,4-oxadiazol-5-yl)methyl)acetamide]
- fold loss of CT-L activity compared to 11ad [5]: 3 fold

SMILES: CCCc1ccc(OCC(=O)N(Cc2nc(-c3ncccn3)no2)C(C)C)cc1 [Compound 11ao, N-Isopropyl-2-(4-propylphenoxy)-N-((3-(pyrimidin-2-yl)-1,2,4-oxadiazol-5-yl)methyl)acetamide]
- fold loss of CT-L activity compared to 11ad [5]: 40 fold

SMILES: CC(C)N(Cc1nc(-c2ccc(C(F)(F)F)cc2)no1)C(=O)COc1ccccc1 [Compound 11l, N-Isopropyl-2-phenoxy-N-((3-(4-(trifluoromethyl)phenyl)-1,2,4-oxadiazol-5-yl)methyl)acetamide]
- fold loss of CT-L activity compared to 1 ([5]; relative to compound 1): 18 fold

SMILES: Cc1ccc(OCC(=O)N(Cc2nc(-c3ccc(C)cc3)no2)CC(C)C)cc1 [Compound 12a, N-Isobutyl-N-((3-p-tolyl-1,2,4-oxadiazol-5-yl)methyl)-2-(p-tolyloxy)acetamide]
- fold loss of CT-L activity compared to 1 ([5]; relative to compound 1): 4 fold

SMILES: CCN(Cc1nc(-c2ccc(C)cc2)no1)C(=O)COc1ccc(C)cc1 [Compound 12b, N-Ethyl-N-((3-p-tolyl-1,2,4-oxadiazol-5-yl)methyl)-2-(p-tolyloxy)acetamide]
- fold loss of CT-L activity compared to 1 ([5]; relative to compound 1): 10 fold

SMILES: Cc1ccc(CNC(=O)N(Cc2nc(-c3ccccc3)no2)C(C)C)cc1 [Compound 14, 1-Isopropyl-3-(4-methylbenzyl)-1-((3 phenyl-1,2,4-oxadiazol-5-yl)methyl)urea]
- IC50 [5]: > 10 µM

SMILES: CC(=O)N[C@@H](CSC(=O)[C@]1([C@@H](O)C(C)C)NC(=O)[C@H](C)[C@@H]1O)C(=O)O [lactacystin, reference compound]
- CT-L activity recovered upon dialysis ([1]; after 18 hours of dialysis, lactacystin 2.5 μM): very little CT-L activity was recovered

Second part, the molecule after the results:

- fold loss of CT-L activity compared to 1 ([5]; relative to compound 1): 10 fold
SMILES: CC(C)N(Cc1nc(-c2ccccc2)no1)C(=O)COc1ccccc1 [Compound 11j, N-Isopropyl-2-phenoxy-N-((3-phenyl-1,2,4-oxadiazol-5-yl)methyl)acetamide]

- fold loss of CT-L activity compared to 1 ([5]; relative to compound 1): 14 fold
SMILES: Cc1ccc(-c2noc(CN(C(=O)COc3ccccc3)C(C)C)n2)cc1 [Compound 11k, N-Isopropyl-2-phenoxy-N-((3-p-tolyl-1,2,4-oxadiazol-5-yl)methyl)acetamide]

- IC50 [5]: > 10 µM
SMILES: CC(C)N(Cc1nc(-c2ccccc2)no1)C(=O)COc1ccc(-c2ccccc2)cc1 [Compound 11q, 2-(Biphenyl-4-yloxy)-N-isopropyl-N-((3-phenyl-1,2,4-oxadiazol-5-yl)methyl)acetamide]

- IC50 [5]: > 10 µM
SMILES: CC(C)N(Cc1nc(-c2ccccc2)no1)C(=O)COc1ccc2cc(Br)ccc2c1 [Compound 11r, 2-(6-Bromonaphthalen-2-yloxy)-N-isopropyl-N-((3-phenyl-1,2,4-oxadiazol-5-yl)methyl)acetamide]

- fold loss of CT-L inhibitory activity compared to 11b ([5]; relative to 11b): 16 fold
SMILES: CC(C)N(Cc1nc(-c2ccccc2)no1)C(=O)COc1ccc(F)cc1 [Compound 11s, 2-(4-Fluorophenoxy)-N-isopropyl-N-((3-phenyl-1,2,4-oxadiazol-5-yl)methyl)acetamide]

- IC50 [5]: > 10 µM
SMILES: Cc1ccc(OCC(=O)N(CCc2nc(-c3ccccc3)no2)C(C)C)cc1 [Compound 23, N-Isopropyl-N-(2-(3-phenyl-1,2,4-oxadiazol-5-yl)ethyl)-2-(p-tolyloxy)acetamide]
